Results from paper PMC11900868 (Science Advances, 2025).

Tested on: CCl4-induced liver fibrosis mice
Experiment: Res treatment of CCl4-induced liver fibrosis, histology and immunohistochemistry
Type: in vivo, male Balb/c mice
Conditions: CCl4 10 weeks then discontinued; 10 mg/kg intraperitoneal twice a week
Procedure, shortened: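 Fibrosis induced in male Balb/c mice by intraperitoneal 20% CCl4 in olive oil twice weekly: 0.1 ml week 1, 0.15 ml week 2, 0.2 ml thereafter. After 10 weeks, CCl4 stopped and resveratrol given intraperitoneally at 10 mg/kg twice weekly for 1 or 3 weeks. Liver sections stained with H&E and Sirius red, plus α-SMA and FAP immunostaining. Percent positive area quantified; mean ± SD, ANOVA.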

SMILES: Oc1ccc(/C=C/c2cc(O)cc(O)c2)cc1 [Res, resveratrol]
- fibrotic tissue, HSCs activation and FAP expression after 1 week of treatment: significant reduction in fibrotic tissue, HSCs activation, and FAP expression levels
- fibrotic tissue, HSCs activation and FAP expression after 3 weeks of treatment: all parameters approached normal levels
